Laboratory results reported in paper PMC4976638 (Biochemistry, 2016).

Legend:
apoE3 [1] = biological target: apoE3 (Homo sapiens, UniProt P02649, A303C); assay: Fluorescence of TMR-labeled apoE3; assay type: binding
Outline: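 ApoE3 A285C was labelled with TMR maleimide (dye:protein 1:1; native Cys112 possibly also labelled). It was preincubated 1 h at room temperature, then titrated stepwise with test compound while fluorescence was monitored to derive an apparent Kd. Buffer: 20 mM HEPES pH 7.4, 150 mM NaCl, 1 mM DTT, 1 mM EDTA, 25 °C.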

apoE3 [2] = biological target: T1, apoE3 (Homo sapiens, UniProt P02649); assay: SYPRO Orange displacement titration, apoE3; assay type: binding; conditions: Apparent dissociation constant Kd, Using SYPRO Orange, PBS pH 7.4, 25 °C
T1 sequence (P02649 19-317): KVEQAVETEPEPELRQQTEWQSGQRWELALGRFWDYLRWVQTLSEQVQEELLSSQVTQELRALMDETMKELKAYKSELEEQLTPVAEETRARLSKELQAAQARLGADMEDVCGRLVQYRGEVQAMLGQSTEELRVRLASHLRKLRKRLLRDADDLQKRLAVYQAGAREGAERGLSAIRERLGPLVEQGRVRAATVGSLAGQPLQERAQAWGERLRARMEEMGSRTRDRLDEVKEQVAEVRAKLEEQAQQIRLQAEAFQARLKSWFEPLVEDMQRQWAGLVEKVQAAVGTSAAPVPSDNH
Outline: (§1)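 Adding apoE to SYPRO Orange increases its fluorescence and shifts the emission maximum to 575 nm. After a 1 h room-temperature protein preincubation, test compound was titrated stepwise and the decrease in SYPRO Orange fluorescence was fitted for an apparent Kd. Buffer: 10 mM phosphate pH 7.4, 150 mM NaCl, 1 mM DTT, 1 mM EDTA, 25 °C.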

apoE4 [3] = biological target: T2, apoE4 (Homo sapiens, UniProt P02649, C130R); assay: SYPRO Orange displacement titration, apoE4; assay type: binding; conditions: Apparent dissociation constant Kd, Using SYPRO Orange, PBS pH 7.4, 25 °C
T2 sequence (P02649 19-317 C130R): as the sequence (P02649 19-317) above, with C112R counted along it
Outline: as §1

apoE3 [4] = biological target: T1, apoE3; assay: Quenching of ANS fluorescence, apoE3; assay type: binding; conditions: Apparent dissociation constant Kd, Using ANS, PBS pH 7.4, 25 °C
Outline: (§2)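 Unlabelled apoE raises ANS fluorescence. Test compound was titrated stepwise into the apoE–ANS mixture after a 1 h room-temperature protein preincubation, and quenching of ANS fluorescence gave an apparent Kd. Buffer: 10 mM phosphate pH 7.4, 150 mM NaCl, 1 mM DTT, 1 mM EDTA, 25 °C.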

apoE4 [5] = biological target: T2, apoE4; assay: Quenching of ANS fluorescence, apoE4; assay type: binding
Outline: as §2

apoE4 [6] = biological target: apoE4 (Homo sapiens, UniProt P02649, C130R/S157C); assay type: binding
Chain of apoE4 (Homo sapiens, UniProt P02649, C130R/S157C) (P02649 19-317 C130R/S157C): as the sequence (P02649 19-317) above, with C112R, S139C counted along it
Outline: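 Alexa488-maleimide labelled the apoE4 S139C mutant after 20 mM DTT reduction (1–2 h, 37 °C), with a 10-fold molar dye excess overnight at 4 °C (>90% labelling). Labelled protein was preincubated 1 h at room temperature, then titrated stepwise with test compound to follow fluorescence decrease. Unlabelled apoE3 was then added. Buffer: 10 mM phosphate pH 7.4, 150 mM NaCl, 1 mM DTT, 1 mM EDTA, 25 °C.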

apoE4 [7] = biological target: T2, apoE4; assay: Analytical ultracentrifugation sedimentation velocity; conditions: 10 μM apoE4, 10 or 20 μM EZ-482, PBS
Outline: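 Recombinant apoE4 was expressed in E. coli BL21(DE3) as a His-tagged thioredoxin fusion, cleaved with PreScission protease (leaving N-terminal Gly-Pro), and dialysed into PBS. For sedimentation velocity, 10 μM apoE4 was run with 0, 10 or 20 μM test compound in PBS in a double-sector centerpiece (1.2 cm path), with absorbance at 290 nm recorded in continuous mode.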

apoE3 [8] = biological target: T1, apoE3; assay: Differential hydrogen-deuterium exchange MS, apoE3; assay type: binding
Outline: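 ApoE3 stock (10 μM in PBS, 2 mM DTT) was incubated 2 h at 25 °C with test compound […]; controls had 2% DMSO. Exchange ran in D₂O PBS (pD 7.4, 25 °C, 30 s–30 min), with 1 μM apoE and 25 μM compound. Quench used fungal XIII/urea/formic acid on ice, then pepsin digestion, C18 LC and ESI-QTOF MS. Duplicates; 48 h back-exchange correction.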

apoE4 [9] = biological target: T2, apoE4; assay: Differential hydrogen-deuterium exchange MS, apoE4; assay type: binding; conditions: 1 μM WT apoE4, 25 μM EZ-482, 25 °C
Solubility in DMSO = assay type: physicochemical

Chain of apoE3 (Homo sapiens, UniProt P02649, A303C) (P02649 19-317 A303C): as the sequence (P02649 19-317) above, with A285C counted along it

Kd (apoE3 [1]): 7 ± 0.35 µM
Kd (apoE3 [2]): 7.3 ± 0.53 µM
Kd (apoE4 [3]): 7.6 ± 0.4 µM
Kd (apoE3 [4]): 5.6 ± 0.7 µM
Kd (apoE4 [5]): 7.5 ± 1 µM
Kd (apoE4 [6]): 7.5 µM
Effect on distribution of apoE oligomers (apoE4 [7]): essentially unaffected
N-terminal allosteric effect by HDX, apoE3 (apoE3 [8]; 1 μM WT apoE3, 25 μM EZ-482, 25 °C): apoE3 N-terminal remained unaffected
Solubility in DMSO (Solubility in DMSO): reasonably soluble in DMSO
SMILES: Cn1nc(CC(=O)Nc2cc(S(=O)(=O)Nc3cccc(Cl)c3)ccc2O)c2ccccc2c1=O [EZ-482, N-{5-[(3-chlorophenyl)sulfamoyl]-2-hydroxyphenyl}-2-(3-methyl-4-oxo-3,4-dihydrophthalazin-1-yl)acetamide]
Binding site by HDX protection, apoE3 (apoE3 [8]; 1 μM WT apoE3, 25 μM EZ-482 or 1X SYPRO Orange, 25 °C): Large protection was observed only in the C-terminal domain (229–235/234–243 and 258–265)
Binding site by HDX protection, apoE4 (apoE4 [9]): Large protection was observed only in the C-terminal domain (229–235/234–243 and 258–265)
